Experimental data from ChEMBL document CHEMBL4219194, “Diversity-oriented synthesis of pyrazoles derivatives from flavones and isoflavones leads to the discovery of promising reversal agents of fluconazole resistance in Candida albicans” (2018).
≈ marks a conversion by molar mass, not a printed value.

Assays:
Format in all cases: functional
[1] = system: Candida albicans; experiment: Antifungal activity against Candida albicans SC5314 after 48 hrs by broth microdilution method; conditions: SC5314, 48 h
Outline: (§1)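 MIC80 read by broth microdilution, with fluconazole as the positive antifungal agent. Values are reported in µg/mL as means of three independent experiments. Strains: wild-type SC5314 and DSY654, which lacks the Cdr1 and Cdr2 efflux pumps.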

[2] = system: Candida albicans; experiment: Antifungal activity against CDR1 and CDR2 efflux pump deficient Candida albicans DSY654 after 48 hrs by broth microdilution method; conditions: DSY654, 48 h; outline: as §1
[3] = system: Candida albicans; experiment: Antifungal activity against fluconazole-resistant Candida albicans 28A after 48 hrs by broth microdilution method
Outline: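 Clinical fluconazole-resistant isolates tested in broth microdilution with the compound alone. The endpoint is MIC80, the lowest concentration giving 80% growth inhibition, in µg/mL.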

[4] = system: Candida albicans; experiment: Synergistic antifungal activity against fluconazole-resistant Candida albicans 28A after 48 hrs in presence of fluconazole by broth microdilution checkerboard method
Outline: (§2)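 Checkerboard dose-response matrix on strain 28A with gradients of fluconazole and the test compound in RPMI 1640, read after 48 h at 35 °C. MIC80 is taken alone and in combination, and FICI is calculated. Synergy is FICI ≤0.5, indifference >0.5-4, and antagonism >4.0.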

[5] = system: Candida albicans; experiment: Potentiation of fluconazole-induced antifungal activity against fluconazole-resistant Candida albicans 28A assessed as fluconazole MIC80 after 48 hrs by broth microdilution checkerboard method; outline: as §2
[6] = system: Candida albicans; experiment: Potentiation of fluconazole-induced antifungal activity against fluconazole-resistant Candida albicans 28A after 48 hrs by broth microdilution checkerboard method; outline: as §2

Row | Structure (SMILES) | MIC80 [1] | MIC80 [2] | MIC80 [3] | MIC80 [4] | MIC80 [5] | fractional inhibitory concentration index (FICI) [6]
1 | COc1ccc(-c2c[nH]nc2-c2ccc(O)cc2O)cc1 | > 128 mg/L | > 128 mg/L | > 128 mg/L | > 128 mg/L | > 128 mg/L | 2
2 | Oc1ccccc1-c1cc(-c2ccccc2)[nH]n1 | 16 mg/L (≈ 67.7 µM) | 8 mg/L (≈ 33.9 µM) | 64 mg/L (≈ 271 µM) | 16 mg/L | 2 mg/L | 0.266
3 | COc1ccc(C2=CC(c3c(O)cc(OC)cc3OC)=NCCN2)cc1 | > 128 mg/L | 16 mg/L (≈ 45.1 µM) | > 128 mg/L | > 128 mg/L | > 128 mg/L | 2
4 | OCCn1cc(-c2ccc(O)cc2)c(-c2ccc(O)cc2O)n1 | > 128 mg/L | > 128 mg/L | > 128 mg/L | > 128 mg/L | > 128 mg/L | 2
5 | COc1ccc(-c2cnn(-c3ccccc3)c2-c2c(O)cc(OC)cc2OC)cc1 | > 128 mg/L | > 128 mg/L | > 128 mg/L | > 128 mg/L | > 128 mg/L | 2
6 | COc1ccc(-c2cn[nH]c2-c2c(O)cc(O)cc2O)cc1 | > 128 mg/L | > 128 mg/L | > 128 mg/L | > 128 mg/L | > 128 mg/L | 2
7 | Oc1ccc(C2=NCCNC(c3ccccc3)=C2)c(O)c1O | > 128 mg/L | 32 mg/L (≈ 108 µM) | > 128 mg/L | > 128 mg/L | > 128 mg/L | 2
8 | Oc1ccccc1C1=NCCNC(c2ccccc2)=C1 | > 128 mg/L | > 128 mg/L | > 128 mg/L | > 128 mg/L | > 128 mg/L | 2
9 | OCCn1cc(-c2ccc(O)cc2)c(-c2ccc(O)c(C3OC(CO)C(O)C(O)C3O)c2O)n1 (stereo not given) | > 128 mg/L | > 128 mg/L | > 128 mg/L | > 128 mg/L | > 128 mg/L | 2
10 | OCCn1ncc(-c2ccc(O)cc2)c1-c1ccc(O)cc1O | > 128 mg/L | > 128 mg/L | > 128 mg/L | > 128 mg/L | > 128 mg/L | 2
11 | OCCn1nc(-c2ccccc2)cc1-c1ccccc1O | > 128 mg/L | 8 mg/L (≈ 28.5 µM) | > 128 mg/L | > 128 mg/L | > 128 mg/L | 2
12 | COc1ccc(-c2cn[nH]c2-c2c(O)cc(OC)cc2OC)cc1 | > 128 mg/L | > 128 mg/L | > 128 mg/L | > 128 mg/L | > 128 mg/L | 2
13 | COc1ccc(-c2cnn(CCO)c2-c2ccc(O)cc2O)cc1 | > 128 mg/L | > 128 mg/L | > 128 mg/L | > 128 mg/L | > 128 mg/L | 2
14 | COc1cc(O)c(-c2cc(-c3ccccc3)nn2-c2ccccc2)c(OC)c1 | > 128 mg/L | > 128 mg/L | > 128 mg/L | > 128 mg/L | > 128 mg/L | 2
15 | Oc1cc(O)c(-c2cc(-c3ccccc3)n[nH]2)c(O)c1 | > 128 mg/L | > 128 mg/L | > 128 mg/L | 8 mg/L | 2 mg/L | 0.078
16 | COc1ccc(-c2cc(-c3ccccc3)[nH]n2)c(O)c1OC | > 128 mg/L | > 128 mg/L | > 128 mg/L | > 128 mg/L | > 128 mg/L | 2
17 | CCn1cc(-c2ccc(OC)cc2)c(-c2ccc(O)cc2O)n1 | > 128 mg/L | > 128 mg/L | > 128 mg/L | > 128 mg/L | > 128 mg/L | 2
18 | COc1ccc(-n2nc(-c3ccccc3)cc2-c2c(O)cc(OC)c(OC)c2OC)cc1 | > 128 mg/L | 4 mg/L (≈ 9.25 µM) | > 128 mg/L | > 128 mg/L | > 128 mg/L | 2
19 | Oc1ccc(-c2cn[nH]c2-c2ccc(O)cc2O)cc1 | > 128 mg/L | > 128 mg/L | > 128 mg/L | > 128 mg/L | > 128 mg/L | 2
20 | OCCn1ncc(-c2ccc(O)cc2)c1-c1ccc(O)c(C2OC(CO)C(O)C(O)C2O)c1O (stereo not given) | > 128 mg/L | > 128 mg/L | > 128 mg/L | > 128 mg/L | > 128 mg/L | 2

Row | Structure (SMILES) | MIC80 [1] | MIC80 [2] | MIC80 [3] | MIC80 [4] | MIC80 [5] | fractional inhibitory concentration index (FICI) [6]
21 | COc1ccc(-c2cnn(-c3ccccc3)c2-c2ccc(O)cc2O)cc1 | > 128 mg/L | > 128 mg/L | > 128 mg/L | 16 mg/L | 2 mg/L | 0.141
22 | COc1cc(O)c(-c2cc(-c3ccccc3)n(CCO)n2)c(OC)c1 | > 128 mg/L | 4 mg/L (≈ 11.8 µM) | > 128 mg/L | 32 mg/L | 2 mg/L | 0.266
23 | CCn1ncc(-c2ccc(OC)cc2)c1-c1ccc(O)cc1O | > 128 mg/L | > 128 mg/L | > 128 mg/L | 32 mg/L | 2 mg/L | 0.266
24 | COc1ccc(-c2cnn(-c3ccc(OC)cc3)c2-c2ccc(O)cc2O)cc1 | > 128 mg/L | > 128 mg/L | > 128 mg/L | > 128 mg/L | > 128 mg/L | 2
25 | COc1ccc(-c2cn(CCO)nc2-c2ccc(O)cc2O)cc1 | > 128 mg/L | > 128 mg/L | > 128 mg/L | > 128 mg/L | > 128 mg/L | 2
26 | COc1ccc(C2=NCCNC(c3ccccc3)=C2)c(O)c1OC | > 128 mg/L | > 128 mg/L | > 128 mg/L | > 128 mg/L | > 128 mg/L | 2
27 | CCn1ncc(-c2ccc(O)cc2)c1-c1ccc(O)c(C2OC(CO)C(O)C(O)C2O)c1O (stereo not given) | > 128 mg/L | > 128 mg/L | > 128 mg/L | > 128 mg/L | > 128 mg/L | 2
28 | CCn1cc(-c2ccc(O)cc2)c(-c2ccc(O)c(C3OC(CO)C(O)C(O)C3O)c2O)n1 (stereo not given) | > 128 mg/L | > 128 mg/L | > 128 mg/L | > 128 mg/L | > 128 mg/L | 2
29 | Oc1ccc(-c2cnn(-c3ccccc3)c2-c2ccc(O)cc2O)cc1 | > 128 mg/L | > 128 mg/L | > 128 mg/L | > 128 mg/L | > 128 mg/L | 2
30 | Oc1ccc(-c2cc(-c3ccccc3)n[nH]2)c(O)c1O | 8 mg/L (≈ 29.8 µM) | 8 mg/L (≈ 29.8 µM) | > 128 mg/L | > 128 mg/L | > 128 mg/L | 2
31 | Oc1ccccc1-c1cc(-c2ccccc2)nn1-c1ccccc1 | 128 mg/L (≈ 410 µM) | 8 mg/L (≈ 25.6 µM) | 128 mg/L (≈ 410 µM) | 128 mg/L | 2 mg/L | 1.016
32 | COc1ccc(-n2nc(-c3c(O)cc(OC)c(OC)c3OC)cc2-c2ccccc2)cc1 | > 128 mg/L | > 128 mg/L | > 128 mg/L | > 128 mg/L | > 128 mg/L | 2
33 | Oc1ccc(-c2cn[nH]c2-c2c(O)cc(O)cc2O)cc1 | > 128 mg/L | > 128 mg/L | > 128 mg/L | > 128 mg/L | > 128 mg/L | 2
34 | COc1cc(O)c(C2=NCCNC(c3ccccc3)=C2)c(OC)c1 | 128 mg/L (≈ 395 µM) | 8 mg/L (≈ 24.7 µM) | 128 mg/L (≈ 395 µM) | 32 mg/L | 2 mg/L | 0.266
35 | Oc1ccc(-c2cc(-c3c(O)cc(O)cc3O)[nH]n2)cc1 | > 128 mg/L | > 128 mg/L | > 128 mg/L | 1 mg/L | 0.5 mg/L | 0.012
36 | COc1cc(O)c(-c2cc(-c3ccccc3)[nH]n2)c(OC)c1OC | 64 mg/L (≈ 196 µM) | 2 mg/L (≈ 6.13 µM) | 64 mg/L (≈ 196 µM) | 16 mg/L | 2 mg/L | 0.266
37 | COc1cc(O)c(-c2cc(-c3ccccc3)nn2-c2ccccc2)c(OC)c1OC | > 128 mg/L | > 128 mg/L | > 128 mg/L | > 128 mg/L | > 128 mg/L | 2
38 | OCC1OC(c2c(O)ccc(-c3n[nH]cc3-c3ccc(O)cc3)c2O)C(O)C(O)C1O (stereo not given) | > 128 mg/L | 16 mg/L (≈ 37.2 µM) | > 128 mg/L | > 128 mg/L | > 128 mg/L | 2
39 | COc1ccc(-c2cc(-c3c(O)cc(OC)cc3OC)[nH]n2)cc1 | > 128 mg/L | > 128 mg/L | > 128 mg/L | > 128 mg/L | > 128 mg/L | 2
40 | COc1cc(O)c(-c2cc(-c3ccccc3)n(-c3ccccc3)n2)c(OC)c1OC | > 128 mg/L | > 128 mg/L | > 128 mg/L | > 128 mg/L | > 128 mg/L | 2
